Experimental data gathered from unrelated publications.
Target: Mitogen-activated protein kinase 11 (MAPK11, Homo sapiens, UniProt Q15759)

| SMILES | test | setting | quantity | value |
| --- | --- | --- | --- | --- |
| COc1cc(/C=C/C(=O)CC(=O)/C=C/c2ccc(O)c(OC)c2)ccc1O | enzyme activity, inhibitor | 1 µM | activity vs control | 101% |
| CNC(=O)c1cc(Oc2ccc(NC(=O)Nc3ccc(Cl)c(C(F)(F)F)c3)cc2)ccn1 | cell-free assay | 0.5 µM | remaining signal | 46.9% |
| O=C(Nc1cnn(-c2csc(C(=O)NC3COC3)c2)c1)Nc1ccccc1Cl | enzyme activity, inhibitor | 5 µM | remaining activity | 101% |
| CN1CC(Oc2cnc(C#N)cc2-c2ccn3nc(NC(=O)C4CC4)cc3c2)C1 | enzyme activity, inhibitor | 1 µM | inhibition | 10% |
| Nc1ncnc2occ(-c3ccc(NC(=O)Nc4cc(C(F)(F)F)ccc4F)cc3)c12 | cell-free assay, inhibitor | 20 µM | remaining signal | 0% |
| CC(C)(C)C(=O)c1sc(NC2CCCCC2)nc1N | enzyme activity, inhibitor | 10 µM | remaining activity | 82% |
| COc1cc2ncnc(Nc3ccc(Oc4ccccc4)cc3C)c2cc1OC | enzyme activity, inhibitor | 1 µM | inhibition | 5% |
| CN([C@@H]1CCc2c(CC(=O)O)c3ccccc3n2C1)S(=O)(=O)c1ccc(F)cc1 | cell-free assay, competition with immobilised ligand | 1 µM | remaining binding | 88% |
| Cn1c2c(c3ccc(Cl)c(Cl)c31)C(C#N)C1(CCNCC1)NC2=O (racemic) | thermal stability, DSF | 10 µM | ΔTm | 0.2 °C |
| O=C(Nc1ccc(Oc2ccc(F)cc2)cc1)N1CCc2ncccc2[C@H]1c1ccc(F)cc1 | cell-free assay, competition with immobilised ligand | 1 µM | remaining binding | 100% |
| COc1cccc2c(NCc3ccccc3)nc(-n3c(N)nc4ccccc43)nc12 | target engagement in cells, inhibitor, chemoproteomics | 20 mM | inhibition | -9.6% |
| N#CC1c2c([nH]c3c(Cl)c(Cl)ccc23)C(=O)NC12CCCCC2 (racemic) | thermal stability, DSF | 10 µM | ΔTm | -0.1 °C |
| COc1cc(Nc2cnc(C#N)c(O[C@H](C)CN(C)C)n2)ncc1-c1cnn(C)c1 | enzyme activity, inhibitor, radiometric | 1 µM | remaining activity | 96% |
| Cc1sc(C(=O)NC2COC2)cc1-n1cc(NC(=O)Nc2c(F)cccc2Cl)cn1 | enzyme activity, inhibitor | 10 µM | remaining activity | 94.3% |
| O=C1NC(=O)c2cc(Nc3ccc(F)cc3)c(Nc3ccc(F)cc3)cc21 | cell-free assay | 0.5 µM | remaining signal | 94.6% |
| CS(=O)(=O)Nc1cccc(-c2csc(NC(=O)CSc3nc4nccnc4c(=O)n3CCc3ccccc3)n2)c1 | enzyme activity, inhibitor | 10 µM | inhibition | 7% |
| CN(c1ncccc1CNc1nc(Nc2ccc3c(c2)CC(=O)N3)ncc1C(F)(F)F)S(C)(=O)=O | enzyme activity, inhibitor | 1 µM | inhibition | 7.8% |
| FC(F)c1nc2ccccc2n1-c1nc(N2CCOCC2)nc(N2CCOCC2)n1 | enzyme activity, inhibitor | 10 µM | remaining activity | 95% |
| CN1CCC2(CC1)NC(=O)c1c(c3ccc(Cl)c(Cl)c3n1C)C2C#N (racemic) | thermal stability, DSF | 10 µM | ΔTm | 0.4 °C |
| CC(C)(O)c1cncc(-c2nc3ccc(F)cc3n2C2CC2)c1 | cell-free assay, competition with immobilised ligand | 1 µM | remaining binding | 100% |

| SMILES | test | setting | quantity | value |
| --- | --- | --- | --- | --- |
| Cn1c2c(c3ccc(Cl)c(Cl)c31)C(C#N)C(C)(C)NC2=O (stereo not drawn) | thermal stability, DSF | 10 µM | ΔTm | 0.8 °C |
| CCN(CC)CCNC(=O)c1c(C)[nH]c(/C=C2\C(=O)Nc3ccc(F)cc32)c1C | enzyme activity, inhibitor | 0.3 µM | inhibition | -5% |
| Cn1nc(C(=O)NCc2ccc(C(=O)O)cc2)cc1-c1ccc2[nH]ccc2c1 | cell-free assay, competition with immobilised ligand | 0.1 µM | remaining binding | 86% |
| Cc1ccc(Nc2nccc(N(C)c3ccc4c(C)n(C)nc4c3)n2)cc1S(N)(=O)=O | enzyme activity, inhibitor | 10 µM | inhibition | 64% |
| O=C(Nc1cnc(Oc2ccc(F)cc2)nc1)N1CCc2ncccc2[C@@H]1c1ccc(F)cc1 | cell-free assay, competition with immobilised ligand | 1 µM | remaining binding | 84% |
| N#CCCc1ccc2c(c1)-c1[nH]c3ccc([N+](=O)[O-])cc3c1CC(=O)N2 | cell-free assay | 0.5 µM | remaining signal | 101% |
| Cn1c2c(Cl)c(Cl)ccc2c2cc(N)[nH]c(=O)c21 | thermal stability, DSF | 10 µM | ΔTm | 1.8 °C |
| Nc1nc(NC2CCCCC2)sc1C(=O)c1ccccc1 | enzyme activity, inhibitor | 10 µM | remaining activity | 22% |
| Cc1cc(-n2nc(Cc3cc(F)cc(C(F)(F)F)c3)nc2C)ccc1C(N)=O | cell-free assay, competition with immobilised ligand | 1 µM | remaining binding | 90% |
| Cc1cnc(NC2CCOCC2)nc1-n1cnc(C(=O)NC(CN)c2cc(F)cc(Cl)c2)c1 (stereo not drawn) | enzyme activity, inhibitor, radiometric | 1 µM | remaining activity | 78% |
| COc1cc(Cl)c(C(=O)N[C@@H](CN[C@H]2CC[C@@H](N)CC2)Cc2ccc(C#N)cc2)cc1-c1ccc(CN[C@H](C)c2ccc(C)cc2)o1 | enzyme activity, inhibitor | 1 µM | remaining activity | 92% |
| CNCc1ccc(-c2cc(-c3nc(-c4ccc(S(=O)(=O)C(C)C)cc4)cnc3N)on2)cc1 | enzyme activity, inhibitor | 0.4 µM | inhibition | 2% |
| Cn1c2c(c3ccccc31)C(C#N)C(C)(C)NC2=O (stereo not drawn) | thermal stability, DSF | 10 µM | ΔTm | -0.7 °C |
| CC(C)(O)[C@H]1CC[C@H](Nc2ccc3ncc(-c4cccc(C(F)(F)F)c4)n3n2)CC1 | enzyme activity, inhibitor | 1 µM | remaining activity | 103% |
| CC(C)(C)c1nc2c(s1)c1nc(N)ncc1c1ccc(NS(=O)(=O)c3c(F)cccc3F)c(F)c12 | enzyme activity, inhibitor, radiometric | 1 µM | remaining activity | 101% |
| CNCc1ccccc1-c1csc([C@H](C)Nc2nc(C)nc3cc(OC)c(OC)cc23)c1 | cell-free assay, competition with immobilised ligand | 1 µM | remaining binding | 100% |
| Cc1ccc(C(=O)Nc2ccc(CN3CCN(C)CC3)c(C(F)(F)F)c2)cc1C#Cc1cnc2cccnn12 | enzyme activity, inhibitor | 23.5 nM | remaining activity | 63% |
| Nc1cnc(N2CCc3cc(S(=O)(=O)Nc4c(F)cc(Cl)cc4F)cc(N4CCCC4=O)c32)nc1 | cell-free assay, competition with immobilised ligand | 1 µM | remaining binding | 100% |
| COc1cc2c(Nc3ccc(Br)cc3F)ncnc2cc1OCC1CCN(C)CC1 | cell-free assay | 0.5 µM | remaining signal | 97.1% |
